Screening results: PubChem BioAssay, several laboratories
Rows were chosen to be rich in hits. Some 3.8% of all compounds tested hit in one or more screens of this group.
HSF1 inhib = HSF1 inhibition; NIH3T3-HGL HSE-luciferase, MG132-induced, luminescence 8 h; active compounds read low; 0.77% of 300,000 active; AID 2098; activity change, negative = inhibition, % at 7.5 µM (by protocol);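 active = more than half of replicate wells show activity change below -50%, luminescence cut by over half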;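 note: luciferase reports HSF-1 transcriptional activity via heat shock element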
HCV NS3 hel inh = blocks Hepatitis C virus NS3 helicase unwinding. NS3 helicase DNA unwinding, Cy5 molecular beacon fluorescence. inhibition, % at 10.9 µM. 0.56% of 290,000 active;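 active = inhibition above the mean of all tested compounds plus 3 SD, set per campaign, cut at about 35% in these data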
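System: Hepatitis C virus NS3 helicase domain fragment enzyme | Reagent: Annealed dual-labelled DNA beacon duplex, ATP-started | Compound dosing: 10.9 µM single point, 0.8% DMSO | Incubation: 1 h reaction at 25 °C, ATP-initiated | Technique: Cy5 fluorescence | Evaluation: Percent inhibition from t60/t0 fluorescence ratio | Benchmarks: Low DMSO, high thioflavine S at 110 µM | Replication: Singlicate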
Lipid droplet = modulators of hepatic lipid droplet formation | AML12 mouse hepatocytes, oleate lipid droplets, BODIPY imaging | inhibition, % at 6.5 µM | 0.4% of 240,000 active | AID 1656;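 active = lipid droplet intensity inhibited by at least 50%, with more than 500 cells counted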
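Technique: fluorescence imaging, 20x objective, two fields per well / Assay system: AML12 hepatocytes (mouse) / Measure: % inhibition of lipid droplet signal / Doses: 6.5 µM single-point dosing / Incubation: overnight exposure / Reagent: 100 µM oleic acid challenge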
HSF1 activator = increases HSF-1 driven luciferase reporter signal; 1.7% of 300,000 active; NIH3T3-HGL HSF-1 luciferase reporter, MG132, 8 h; 100% = twice DMSO control signal; activation, % at 9 µM;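 active = mean replicate activation of at least 50% with a set share of replicates each reaching 50%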
HSP90 refold inh = inhibitors of HSP90 luciferase refolding in rabbit reticulocyte lysate; luciferase refolding luminescence, 3 h; inhibition, % at 5.6 µM; 0.91% of 290,000 active;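 active = inhibition above the screen-wide mean plus 3 SD, computed separately per campaign, cut at about 16% in these data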;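 note: inhibitors lower the luminescence because luciferase stays unfolded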
HSP90 inh confirm = HSP90 inhibition, confirmation assay. AID 1846. rabbit reticulocyte lysate, luciferase refolding luminescence, 3 h. 64% of 2,300 active. shares compounds with HSP90 refold inh. inhibition, % at 5.9 µM; in the data active = inhibition above about 18%
FLuc counter = firefly luciferase inhibition, HSP90 counter-screen. shares compounds with HSP90 refold inh. purified native firefly luciferase, luminescence. inhibition, % at 5.9 µM. 48% of 2,300 active. AID 1847;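 active = inhibition above the mean inhibition of all tested sample wells plus 3 SD, cut at about 10% in these data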
Target sequence (P08659 whole entry, looked up): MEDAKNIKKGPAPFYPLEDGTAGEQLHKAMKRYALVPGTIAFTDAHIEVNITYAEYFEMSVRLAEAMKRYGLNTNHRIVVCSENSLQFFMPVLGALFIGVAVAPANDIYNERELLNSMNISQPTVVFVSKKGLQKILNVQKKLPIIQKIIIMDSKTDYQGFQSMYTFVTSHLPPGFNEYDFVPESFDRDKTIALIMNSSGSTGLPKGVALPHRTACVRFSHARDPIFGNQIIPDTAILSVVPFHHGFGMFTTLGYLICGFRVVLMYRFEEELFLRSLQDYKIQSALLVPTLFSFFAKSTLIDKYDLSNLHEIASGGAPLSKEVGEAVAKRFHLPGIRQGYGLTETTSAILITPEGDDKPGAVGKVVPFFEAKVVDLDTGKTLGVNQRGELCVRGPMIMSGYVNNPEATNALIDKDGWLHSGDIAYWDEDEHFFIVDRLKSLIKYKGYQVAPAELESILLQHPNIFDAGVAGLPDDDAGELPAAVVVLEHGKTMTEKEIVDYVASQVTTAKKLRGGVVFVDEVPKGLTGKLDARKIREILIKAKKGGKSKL
A number is an active result; - = inactive; . = no result shown.

SMILES | HSF1 inhib | HCV NS3 hel inh | Lipid droplet | HSF1 activator | HSP90 refold inh | HSP90 inh confirm | FLuc counter
CC(=O)c1cn(CC(=O)NCc2ccco2)c2ccccc12 | - | - | . | - | - | . | .
CC(C)(C)NC(=O)NC(=O)COc1ccccc1C#N | - | - | - | - | 18 | - | -
Cc1cccc2c3nc4ccccc4nc3n(CCCN3C(=O)c4ccccc4C3=O)c12 | - | - | - | - | 25 | - | -
CC(C)CN1C(=O)NC(NC(=O)c2ccco2)(C(F)(F)F)C1=O (centres undefined) | - | - | . | - | 27 | - | -
Cc1cc(NC(=O)CCSc2ccccc2)no1 | . | - | - | . | - | . | .
CCc1ccccc1NC(=S)N(CCN1CCOCC1)Cc1ccccc1F | - | - | - | - | - | . | .
CCCn1c(C)cc(C(=O)COc2ncnc3sccc23)c1C | - | - | . | - | - | . | .
Cc1nnsc1S(=O)c1ccc(F)cc1 (centres undefined) | - | - | . | - | 24 | - | -
N#Cc1cnn2ccn(C3OC(CO)C(O)C3O)c12 (centres undefined) | - | - | - | - | - | . | .
CC1(c2nnc(Cc3ccccc3)o2)CC(c2ccc([N+](=O)[O-])cc2)=NO1 (centres undefined) | - | . | - | - | . | . | .
Cc1cccc(NC(=O)c2sc3nc(-c4ccccc4)cn3c2C)n1 | - | - | - | - | 27 | - | -
COc1ccc(C(=O)NCCn2cc(SCC(N)=O)c3ccccc32)cc1 | - | - | - | - | 74 | - | -
O=Cc1ccc(-c2ccc(C(=O)O)cc2)o1 | - | - | - | - | 17 | - | -
C(=N\NCc1ccccc1)/c1ccc2nccnc2c1 | - | - | - | - | - | . | .
CC(C)C[C@H](NC(=O)[C@@H]1Cc2c([nH]c3ccccc23)C2c3ccccc3C(=O)N21)C(=O)N1CCC[C@@H]1C(=O)O (some centres undefined) | - | - | . | - | - | . | .
O=C(NC12CC3CC(CC(C3)C1)C2)c1ccc(-c2ccccc2Cl)o1 | - | - | . | - | 25.7 | 37.6 | 30.1
COc1cccc(NC(=O)C2CCCN2C(=O)Nc2ccccc2)c1 (centres undefined) | - | - | - | - | - | . | .
CCOC(=O)C1CCCN(c2oc(-c3ccc(OC)cc3)nc2C#N)C1 (centres undefined) | - | - | - | - | - | . | .
Cc1c(C(=O)NCCCN2CCOCC2)oc2c1C1(CCC2)SCCS1 | - | - | - | - | - | . | .
COc1cc(C2/C(=C(\O)c3ccc4c(c3)CC(C)O4)C(=O)C(=O)N2CC2CCCO2)cc(OC)c1OC (centres undefined) | - | - | - | - | - | . | .
COc1ccccc1N1CCN(C2CCCN(C(=O)CCc3ccccn3)C2)CC1 (centres undefined) | - | - | - | - | - | . | .
COc1ccc(CNC(=O)COC(=O)c2ccco2)cc1 | - | - | - | - | 51 | - | -
COc1ccc2c(CC(=O)NCc3cccs3)coc2c1 | - | - | - | - | - | . | .
CCOc1ccccc1CN1CCNC(=O)C1CC(=O)NCCN1CCOC1=O (centres undefined) | - | - | - | - | - | . | .
CCOc1ccc(NC(=O)CNC(=O)c2ccc([N+](=O)[O-])cc2)cc1 | - | - | - | - | - | . | .
SMILES | HSF1 inhib | HCV NS3 hel inh | Lipid droplet | HSF1 activator | HSP90 refold inh | HSP90 inh confirm | FLuc counter
CC1Cc2cc(/C(O)=C3/C(=O)C(=O)N(CC4CCCO4)C3c3ccco3)ccc2O1 (centres undefined) | -55.6 | - | - | - | 22.4 | - | 11.5
O=C(Nc1nc2cc3c(cc2s1)OCCO3)c1cccs1 | - | - | - | - | 39 | 62 | 59
O=C(NCc1cccnc1)c1nc(-c2ccccc2)n(-c2ccccc2)n1 | - | - | - | - | - | . | .
CN=c1scc(-c2ccccc2Br)n1/N=C/c1ccc[nH]1 | - | - | - | - | 62 | 72 | 70
Cc1cc(C)c(S(=O)(=O)/N=C2\C=C(Nc3ccc(C(=O)O)cc3)C(=O)c3ccccc32)c(C)c1 | -87.4 | - | - | - | 45.9 | 78.8 | -
COc1ccc(C)cc1NC(=O)NNC(=O)C(C)Oc1ccc(F)cc1Cl (centres undefined) | - | - | - | - | 20 | - | -
CCN1C(=O)CC(N2CCC(c3nc4ccccc4[nH]3)CC2)C1=O (centres undefined) | - | - | - | - | 23 | 24 | -
Cc1ccc2nc(SCC(=O)NCc3ccc(S(N)(=O)=O)cc3)[nH]c2c1 | - | - | - | - | - | . | .
Cc1cc2ccccc2n1CCNC(=O)c1ccc(Br)o1 | - | - | - | - | 17 | - | -
CC1CCN(c2ccc(NC(=O)c3ccccc3[N+](=O)[O-])cc2)CC1 | - | - | - | - | - | . | .
CCCC(C(=O)NCCC(C)C)N(Cc1ccc(F)cc1)C(=O)c1snc(C(N)=O)c1N (centres undefined) | - | - | . | - | - | . | .
CCOc1ccc(C(=O)NN2CCOCC2)cc1 | - | - | - | - | - | . | .
Cc1ccc(C)c(NC(=O)CN2C(=O)CC(C)S(=O)(=O)c3ccccc32)c1 (centres undefined) | - | - | - | - | - | . | .
O=C(Nc1cccc(O)c1)c1cc(-c2ccccc2Cl)on1 | -58 | - | - | - | 41 | 63 | 48
CCN(CC)c1ccc(CN2CCC(C(=O)NCc3ccc(C)cc3)CC2)cc1 | - | - | - | - | - | . | .
NS(=O)(=O)c1ccc(CNC(=O)CSc2nc3ccc(Cl)cc3[nH]2)cc1 | - | - | - | - | - | . | .
COc1ccc(C(=O)Nn2c(SCC(=O)NCC3CCCO3)nc3ccccc3c2=O)cc1 (centres undefined) | -66 | - | - | - | 63 | 78 | 72
Cn1c2ccccc2c(=O)c2cc(C#CC3(O)CCCCC3)ccc21 | -85 | - | - | - | 72 | 76 | 71
O=C(CSc1nnc(-c2cccnc2)o1)Nc1ccc(Br)cc1 | - | - | - | - | 18 | - | -
CCOC(=O)c1oc2cc(O)cc(O)c2c(=O)c1OCc1ccccc1 | - | . | . | - | . | . | .
CC1(C)CCc2cc(-c3ccnc(=S)[nH]3)ccc2O1 | - | - | - | - | 18 | - | -
O=C(c1ccc(F)cc1)c1cc2ccccc2o1 | - | - | . | - | - | . | .
NC(=O)c1c(NC(=O)c2ccccc2)sc2c1CCC2 | - | - | - | - | - | . | .
CC(=O)c1cccc(NC(=O)c2ccc3c(c2)CCN3S(=O)(=O)c2ccccc2)c1 | - | - | - | - | 19.5 | - | -
C=CCn1c(C)cc(C(=O)COC(=O)[C@@H](NC(=O)c2ccccc2Cl)C(C)C)c1C | -61 | - | - | - | 27 | 54 | 43
COc1ccc(-c2cn3c(C)c(C(=O)Nc4cccc(C)n4)sc3n2)cc1 | - | - | - | - | 77 | 73 | -
O=C(O)c1ccc(NC2=C/C(=N/S(=O)(=O)c3ccccc3)c3ccccc3C2=O)cc1 | . | - | - | . | 86.2 | 92.5 | -
c1ccc2c(C3=NNC(=NC4CC4)SC3)c[nH]c2c1 | - | - | - | 157 | 19 | 61 | 38
